Measured values as given in ChEMBL document CHEMBL1649330, “Multicenter study for defining the breakpoint for rifampin resistance in Neisseria meningitidis by rpoB sequencing” (2010).
Converted amounts (≈) assume the structure as drawn.

Experiments:
Assay type in all cases: functional
Neisseria meningitidis [1] = test: Antimicrobial activity against Neisseria meningitidis harboring rpoB23 S548F mutant allele by Etest
Summary of the method: (§1)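 Rifampin MIC by Etest on meningococcal clinical isolates collected by the participating national laboratories, with MIC read in mg/liter. The rpoB gene of each isolate was sequenced and assigned to an allele. Isolates were serogrouped by agglutination with serogroup-specific antisera.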

Neisseria meningitidis [2] = test: Antimicrobial activity against Neisseria meningitidis harboring rpoB51 H552Y mutant allele by Etest; summary of the method: as §1
Neisseria meningitidis [3] = test: Antimicrobial activity against Neisseria meningitidis expressing wild type rpoB27 allele by Etest
Summary of the method: (§2)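 Rifampin MIC by Etest on meningococcal isolates from participating national laboratories, with rpoB sequenced for each isolate. Values are geometric means of MICs over all isolates carrying a given allele that lacks alterations at S548, H552 and S557 and lacks D542V. Only alleles represented by at least five isolates were reported.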

Neisseria meningitidis [4] = test: Antimicrobial activity against Neisseria meningitidis expressing wild type rpoB1 allele by Etest; summary of the method: as §2
Neisseria meningitidis [5] = test: Antimicrobial activity against Neisseria meningitidis expressing wild type rpoB4 allele by Etest; summary of the method: as §2
Neisseria meningitidis [6] = test: Antimicrobial activity against Neisseria meningitidis expressing wild type rpoB5 allele by Etest; summary of the method: as §2
Neisseria meningitidis [7] = test: Antimicrobial activity against Neisseria meningitidis harboring rpoB39 D542V mutant allele by Etest; summary of the method: as §1
Neisseria meningitidis [8] = test: Antimicrobial activity against Neisseria meningitidis harboring rpoB57 D542N mutant allele by Etest; summary of the method: as §1
Neisseria meningitidis [9] = test: Antimicrobial activity against Neisseria meningitidis harboring rpoB32 H552Y mutant allele by Etest; summary of the method: as §1
Neisseria meningitidis [10] = test: Antimicrobial activity against Neisseria meningitidis harboring rpoB10 H552R mutant allele by Etest; summary of the method: as §1
Neisseria meningitidis [11] = test: Antimicrobial activity against Neisseria meningitidis expressing wild type rpoB40 allele by Etest; summary of the method: as §2
Neisseria meningitidis [12] = test: Antimicrobial activity against Neisseria meningitidis harboring rpoB45 D542V mutant allele by Etest; summary of the method: as §1
Neisseria meningitidis [13] = test: Antimicrobial activity against Neisseria meningitidis harboring rpoB36 H552N mutant allele by Etest; summary of the method: as §1
Neisseria meningitidis [14] = test: Antimicrobial activity against Neisseria meningitidis harboring rpoB20 H552Y mutant allele by Etest; summary of the method: as §1
Neisseria meningitidis [15] = test: Antimicrobial activity against Neisseria meningitidis harboring rpoB16 H552Y mutant allele by Etest; summary of the method: as §1
Neisseria meningitidis [16] = test: Antimicrobial activity against Neisseria meningitidis harboring rpoB13 H552Y mutant allele by Etest; summary of the method: as §1
Neisseria meningitidis [17] = test: Antimicrobial activity against Neisseria meningitidis harboring rpoB15 H552N mutant allele by Etest; summary of the method: as §1
Neisseria meningitidis [18] = test: Antimicrobial activity against Neisseria meningitidis expressing wild type rpoB9 allele by Etest; summary of the method: as §2
Neisseria meningitidis [19] = test: Antimicrobial activity against Neisseria meningitidis harboring rpoB11 H552N mutant allele by Etest; summary of the method: as §1
Neisseria meningitidis [20] = test: Antimicrobial activity against Neisseria meningitidis expressing wild type rpoB2 allele by Etest; summary of the method: as §2
Neisseria meningitidis [21] = test: Antimicrobial activity against Neisseria meningitidis harboring rpoB46 H552N mutant allele by Etest; summary of the method: as §1
Neisseria meningitidis [22] = test: Antimicrobial activity against Neisseria meningitidis harboring rpoB12 H552L mutant allele by Etest; summary of the method: as §1
Neisseria meningitidis [23] = test: Antimicrobial activity against Neisseria meningitidis harboring rpoB53 G560S mutant allele by Etest; summary of the method: as §1
Neisseria meningitidis [24] = test: Antimicrobial activity against Neisseria meningitidis harboring rpoB50 S557F mutant allele by Etest; summary of the method: as §1
Neisseria meningitidis [25] = test: Antimicrobial activity against Neisseria meningitidis expressing wild type rpoB34 allele by Etest; summary of the method: as §2
Neisseria meningitidis [26] = test: Antimicrobial activity against Neisseria meningitidis harboring rpoB19 S557F mutant allele by Etest; summary of the method: as §1
Neisseria meningitidis [27] = test: Antimicrobial activity against Neisseria meningitidis expressing wild type rpoB31 allele by Etest; summary of the method: as §2
Neisseria meningitidis [28] = test: Antimicrobial activity against Neisseria meningitidis harboring rpoB14 S548F mutant allele by Etest; summary of the method: as §1
Neisseria meningitidis [29] = test: Antimicrobial activity against Neisseria meningitidis expressing wild type rpoB18 allele by Etest; summary of the method: as §2
Neisseria meningitidis [30] = test: Antimicrobial activity against Neisseria meningitidis expressing wild type rpoB28 allele by Etest; summary of the method: as §2
Neisseria meningitidis [31] = test: Antimicrobial activity against Neisseria meningitidis harboring rpoB37 G560S mutant allele by Etest; summary of the method: as §1
Neisseria meningitidis [32] = test: Antimicrobial activity against Neisseria meningitidis harboring rpoB44 H552Y mutant allele by Etest; summary of the method: as §1
Neisseria meningitidis [33] = test: Antimicrobial activity against Neisseria meningitidis harboring rpoB26 D542N and S557F mutant allele by Etest; summary of the method: as §1
Neisseria meningitidis [34] = test: Antimicrobial activity against Neisseria meningitidis harboring rpoB17 H552Y mutant allele by Etest; summary of the method: as §1

## CO[C@H]1/C=C/O[C@@]2(C)Oc3c(C)c(O)c4c(O)c(c(/C=N/N5CCN(C)CC5)c(O)c4c3C2=O)NC(=O)/C(C)=C\C=C\[C@H](C)[C@H](O)[C@@H](C)[C@@H](O)[C@@H](C)[C@H](OC(C)=O)[C@@H]1C [RIFAMPIN]
Neisseria meningitidis [1]
  MIC: > 32 µg/mL
Neisseria meningitidis [2]
  MIC: > 32 µg/mL
Neisseria meningitidis [3]
  MIC: 0.15 µg/mL (≈ 0.182 µM)
Neisseria meningitidis [4]
  MIC: 0.225 µg/mL (≈ 0.273 µM)
Neisseria meningitidis [5]
  MIC: 0.089 µg/mL (≈ 0.108 µM)
Neisseria meningitidis [6]
  MIC: 0.061 µg/mL (≈ 0.0741 µM)
Neisseria meningitidis [7]
  MIC: > 32 µg/mL
Neisseria meningitidis [8]
  MIC: 0.125 µg/mL (≈ 0.152 µM)
Neisseria meningitidis [9]
  MIC: > 32 µg/mL
Neisseria meningitidis [10]
  MIC: > 32 µg/mL
Neisseria meningitidis [11]
  MIC: 0.034 µg/mL (≈ 0.0413 µM)
Neisseria meningitidis [12]
  MIC: 256 µg/mL (≈ 311 µM)
Neisseria meningitidis [13]
  MIC: 8 µg/mL (≈ 9.72 µM)
Neisseria meningitidis [14]
  MIC: > 32 µg/mL
Neisseria meningitidis [15]
  MIC: > 32 µg/mL
Neisseria meningitidis [16]
  MIC: > 32 µg/mL
Neisseria meningitidis [17]
  MIC: > 32 µg/mL
Neisseria meningitidis [18]
  MIC: 0.065 µg/mL (≈ 0.079 µM)
Neisseria meningitidis [19]
  MIC: > 32 µg/mL
Neisseria meningitidis [20]
  MIC: 0.057 µg/mL (≈ 0.0693 µM)
Neisseria meningitidis [21]
  MIC: 256 µg/mL (≈ 311 µM)
Neisseria meningitidis [22]
  MIC: > 32 µg/mL
Neisseria meningitidis [23]
  MIC: 0.125 µg/mL (≈ 0.152 µM)
Neisseria meningitidis [24]
  MIC: > 32 µg/mL
Neisseria meningitidis [25]
  MIC: 0.029 µg/mL (≈ 0.0352 µM)
Neisseria meningitidis [26]
  MIC: > 32 µg/mL
Neisseria meningitidis [27]
  MIC: 0.015 µg/mL (≈ 0.0182 µM)
Neisseria meningitidis [28]
  MIC: > 32 µg/mL
Neisseria meningitidis [29]
  MIC: 0.024 µg/mL (≈ 0.0292 µM)
Neisseria meningitidis [30]
  MIC: 0.025 µg/mL (≈ 0.0304 µM)
Neisseria meningitidis [31]
  MIC: 8 µg/mL (≈ 9.72 µM)
Neisseria meningitidis [32]
  MIC: 256 µg/mL (≈ 311 µM)
Neisseria meningitidis [33]
  MIC: > 32 µg/mL
Neisseria meningitidis [34]
  MIC: > 32 µg/mL
